Results on 10 compounds are retold here after ChEMBL document CHEMBL1156792, “Application of the dipeptidyl peptidase IV (DPPIV/CD26) based prodrug approach to different amine-containing drugs” (J Med Chem, 2010).

For data set [1], the system named is Human immunodeficiency virus 1. As to the kind of experiment: Antiviral activity against HIV1 3B infected in human CEM cells assessed as inhibition of virus-induced cytopathicity. The data set is classed as functional, organism-based. The note with it: Human immunodeficiency virus 1, 3B, CCRF-CEM. The essentials:
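CEM cells (~4.5 × 10⁵/mL) were infected with HIV-1 IIIB at 100 CCID₅₀/mL and exposed to compound dilutions (final 0.62–2000 μM) at 37 °C. Giant cell formation was scored microscopically after 4–5 days. EC₅₀ is the concentration preventing syncytium formation by 50%.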
(Protection from cytopathic effect is a common read-out in antiviral testing.)

Data set [2] in a line: Solubility in water. The data set is classed as physicochemical. Put shortly: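 Excess solid was suspended in deionized water, sonicated 10 min at room temperature, equilibrated overnight at room temperature and centrifuged. Supernatant was diluted into a five-point standard curve range. Concentration came from HPLC peak area against a DMSO-dissolved standard of known concentration.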

The subject of data set [3] is Serum. As to the kind of experiment: Stability in 20 % bovine serum assessed as 6-aminoquinoline formation after 2 hrs. Conditions: cattle. The data set is classed as ADME, cell-free, Bos taurus. Put shortly:
(§1)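 Prodrug (50 μM) in PBS with 0.1% DMSO was incubated at 37 °C with purified CD26 (1.5 mU) or 20% human or bovine serum in PBS. Samples taken at time points were quenched in cold methanol on ice, centrifuged at 4 °C and analyzed by RP-8 HPLC. Buffer A was 50 mM NaH₂PO₄ with 5 mM heptanesulfonic acid, pH 3.2; buffer B was acetonitrile.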

Data set [4] concerns Serum. Briefly: Stability in 20 % human serum assessed as 6-aminoquinoline formation after 2 hrs. The data set is classed as ADME, cell-free. The essentials: as §1
Data set [5] deals with CCRF-CEM. Briefly: Cytotoxicity against human CEM cells assessed as inhibition of cell proliferation after 48 hrs. The data set is classed as functional, cell-based.
Data set [6] deals with HeLa. As to the kind of experiment: Cytotoxicity against human HeLa cells assessed as inhibition of cell proliferation after 48 hrs. The data set is classed as functional, cell-based.
Data set [7] concerns L1210. Briefly: Cytotoxicity against mouse L1210 cells assessed as inhibition of cell proliferation after 48 hrs. The data set is classed as functional, cell-based. The note with it: L1210, 48 h. The essentials: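 L1210 cells were seeded at (5–7.5) × 10⁴ cells/well in 200 μL wells with compound. Cell number was counted by Coulter counter after 48 h. IC₅₀ is the concentration inhibiting proliferation by 50%.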

For data set [8], the system named is Serum. Briefly: Stability in 20 % human serum assessed as 6-aminoquinoline formation within 4 hrs. The data set is classed as ADME, cell-free. Put shortly:
as §1

Data set [9] is described as follows: Stability assessed as 6-aminoquinoline formation in human recombinant CD26 measured within 4 hrs. The data set is classed as ADME. Put shortly: as §1
Data set [10] has as its system Serum. As to the kind of experiment: Stability in 20 % bovine serum assessed as 6-aminoquinoline formation within 4 hrs. The data set is classed as ADME, cell-free, Bos taurus. Conditions: cattle. The essentials: as §1
Data set [11] concerns Vaccinia virus. As to the kind of experiment: Antiviral activity against Vaccinia virus Lederle infected in HEL cells assessed as inhibition of virus-induced cytopathicity. The data set is classed as functional, organism-based. The note with it: Orthopoxvirus vaccinia.
Data set [12] concerns Human alphaherpesvirus 1. As to the kind of experiment: Antiviral activity against HSV1 KOS infected in HEL cells assessed as inhibition of virus-induced cytopathicity. Conditions: Human alphaherpesvirus 1, KOS. The data set is classed as functional, organism-based. The essentials:
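HEL cell cultures in 96-well plates were infected with HSV-1 (KOS) at 100 CCID₅₀/mL in the presence or absence of compound.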

Data set [13] concerns Human alphaherpesvirus 1. As to the kind of experiment: Antiviral activity against HSV1 KOS infected in HEL cells assessed as inhibition of virus-induced cytopathicity in presence of vildagliptin. The data set is classed as functional, organism-based. The note with it: Human alphaherpesvirus 1, KOS. The essentials: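 HEL cells were infected with HSV-1 (KOS) at 100 CCID₅₀/mL with compound. The CD26 inhibitor vildagliptin (20 μM) was added once at the start of infection.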

Data set [14] concerns Vaccinia virus. Briefly: Antiviral activity against Vaccinia virus Lederle infected in HEL cells assessed as inhibition of virus-induced cytopathicity in presence of vildagliptin. The data set is classed as functional, organism-based. The note with it: Orthopoxvirus vaccinia.
Data set [15] deals with Dipeptidyl peptidase 4 (Homo sapiens, UniProt P27487). As to the kind of experiment: Inhibition of human DPP4 from human Caco-2 cells. The data set is classed as cell-based.
Chain of Dipeptidyl peptidase 4 (P27487 whole entry): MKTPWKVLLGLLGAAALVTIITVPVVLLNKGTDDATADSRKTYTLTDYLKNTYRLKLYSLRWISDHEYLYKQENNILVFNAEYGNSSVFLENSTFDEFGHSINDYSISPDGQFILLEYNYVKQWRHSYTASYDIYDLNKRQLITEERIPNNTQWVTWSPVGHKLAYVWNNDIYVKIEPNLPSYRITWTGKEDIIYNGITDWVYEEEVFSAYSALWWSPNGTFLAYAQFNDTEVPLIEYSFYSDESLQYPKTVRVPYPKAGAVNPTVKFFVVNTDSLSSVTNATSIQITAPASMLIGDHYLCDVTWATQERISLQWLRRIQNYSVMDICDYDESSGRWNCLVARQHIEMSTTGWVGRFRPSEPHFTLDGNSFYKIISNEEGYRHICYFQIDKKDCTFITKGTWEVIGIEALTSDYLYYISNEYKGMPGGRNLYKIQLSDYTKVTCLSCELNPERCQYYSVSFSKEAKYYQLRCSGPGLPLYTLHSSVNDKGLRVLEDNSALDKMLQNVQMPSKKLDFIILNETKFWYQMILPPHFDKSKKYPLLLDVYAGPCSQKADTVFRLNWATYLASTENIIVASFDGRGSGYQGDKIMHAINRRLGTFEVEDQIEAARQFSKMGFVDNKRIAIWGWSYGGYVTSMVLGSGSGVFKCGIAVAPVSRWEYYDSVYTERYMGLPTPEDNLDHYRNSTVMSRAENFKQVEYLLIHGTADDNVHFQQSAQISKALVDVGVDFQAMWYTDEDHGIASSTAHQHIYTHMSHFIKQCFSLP

In brackets after ≈: the same amount, converted by molar mass. Peptide text beside a SMILES is read from it. * marks the point of attachment. X2 = OC[C@H]1O[C@@H](n2cnc3c(N*)ncnc32)[C@@H](O)[C@@H]1O; X1 = O=c1nc(N*)ccn1[C@@H]1O[C@H](CO)[C@@H](O)[C@@H]1O

As a reminder, the EC50 is the concentration giving half of the maximal effect. As for `CC(C)(C)[Si](C)(C)OC[C@H]1O[C@@H](n2ccc(N)nc2=O)[C@@H](O)[C@@H]1O[Si](C)(C)C(C)(C)C`, the EC50 in data set [1] is 70 nM.

For orientation: solubility means how much of the substance goes into solution per volume. The low end stands for a poorly soluble substance, the high end for a readily soluble substance. `CC(C)[C@H](N)C(=O)N1CCC[C@H]1C(=O)Nc1ccc2ncccc2c1`: the concentration in solution in [2] (solubility) was 33.2 mg/mL (≈ 97.5 mM).

Regarding `N[C@@H](CC(=O)O)C(=O)N1CCC[C@H]1C(=O)Nc1ccc2ncccc2c1`, the concentration in solution in data set [2] (solubility) came to 47.8 mg/mL (≈ 134 mM).

In the case of `Cc1cn([C@@H]2O[C@H](CO[Si](C)(C)C(C)(C)C)[C@@]3(OS(=O)(=O)C=C3N)[C@H]2O[Si](C)(C)C(C)(C)C)c(=O)nc1NC(=O)[C@@H]1CCCN1C(=O)[C@@H](NC(=O)[C@@H]1CCCN1C(=O)[C@@H](N)C(C)C)C(C)C`, the Activity is 40% in data set [3] and 20% in data set [4].

The compound `Nc1ccc2ncccc2c1` showed a solubility in data set [2] of 7.01 mg/mL (≈ 48.6 mM).

Usually IC50 stands for the concentration that gives 50% inhibition. `CC(C)[C@H](N)C(=O)N[C@@H](C)C(=O)N[C@H](C(=O)N1CCC[C@H]1C(=O)Nc1ccn([C@@H]2O[C@H](CO)[C@@H](O)[C@@H]2O)c(=O)n1)C(C)C` (H-VAVP-X1): the IC50 was 50 nM in [5], 560 nM in [6] and 82 nM in [7].

As for `CC(C)[C@H](N)C(=O)N1CCC[C@H]1C(=O)N[C@H](C(=O)N1CCC[C@H]1C(=O)Nc1ccn([C@@H]2O[C@H](CO)[C@@H](O)[C@@H]2O)c(=O)n1)C(C)C` (H-VPVP-X1), the IC50 in data set [5] amounted to 57 nM; in data set [6], 630 nM; in data set [7], 100 nM. Also, the Activity in data set [8], in [9] and in data set [10] was 80% each time.

Turning to `CC(C)[C@H](N)C(=O)N1CCC[C@H]1C(=O)N[C@H](C(=O)N1CCC[C@H]1C(=O)Nc1ncnc2c1ncn2[C@@H]1O[C@H](CO)[C@@H](O)[C@@H]1O)C(C)C` (H-VPVP-X2), the EC50 worked out at 16000 nM in [11], 54000 nM in data set [12], 238000 nM in [13] and 135000 nM in data set [14]. In [2], this compound registered a solubility of 34.7 mg/mL (≈ 52.7 mM).

As to `Nc1ccn([C@@H]2O[C@H](CO)[C@@H](O)[C@@H]2O)c(=O)n1` [CYTARABINE], in data set [6], the IC50 was found to be 260 nM.

As for `Nc1ncnc2c1ncn2[C@@H]1O[C@H](CO)[C@@H](O)[C@@H]1O` [VIDARABINE], the EC50 in [11] was determined as 8300 nM; in data set [12] it was 35000 nM; in data set [13] it was 42000 nM; in [14] it was 10000 nM. Also, in [15], the IC50 came to 62 nM.
